SENP8 block-1 = SENP8 (human) protease inhibition | Q96LD8 | recombinant SENP8, Nedd8 substrate fluorescence | inhibition, % at 20 µM | hit rate 0.64% among 360,000 | AID 602440; in the data active = inhibition mostly above about 40%, no sharp cut-off; inactive = mostly below about 27%
Target sequence (Q96LD8 whole entry, looked up): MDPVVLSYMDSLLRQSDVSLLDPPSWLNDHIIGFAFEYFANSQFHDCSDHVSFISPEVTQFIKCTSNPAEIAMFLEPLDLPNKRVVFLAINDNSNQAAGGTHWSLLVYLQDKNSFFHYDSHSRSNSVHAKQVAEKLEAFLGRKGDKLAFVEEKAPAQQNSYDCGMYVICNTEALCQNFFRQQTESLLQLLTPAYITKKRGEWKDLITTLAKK
SENP1 FRET inh = blocks the human SENP1 SUMO protease catalytic domain. Q9P0U3. recombinant SENP1 catalytic domain, CyPet-SUMO1-YPet FRET cleavage. inhibition, % at 10 µM. hit rate 0.21% among 360,000. AID 624204;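 active = inhibition at least 30% at 10 µM, raw YFP signal under a set limit, fluorescence ratio 0.5 to 1.5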;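 also: 0% = enzyme with DMSO and 100% = no enzyme wells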
Target sequence (Q9P0U3 419-644 limits assumed): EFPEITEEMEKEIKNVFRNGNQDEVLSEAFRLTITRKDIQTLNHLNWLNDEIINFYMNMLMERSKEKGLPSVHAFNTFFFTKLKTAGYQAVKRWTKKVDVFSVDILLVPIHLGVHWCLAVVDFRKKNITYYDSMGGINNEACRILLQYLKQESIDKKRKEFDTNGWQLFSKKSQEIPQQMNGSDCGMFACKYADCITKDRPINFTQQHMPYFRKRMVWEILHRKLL
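System: Recombinant human SENP1 catalytic domain, His6-tagged | Incubation: Enzyme reaction for 50 min at room temperature, dark | Medium: Tris pH 8 with BME, BSA, NP40 and catalase | Also added: 25 nM SUMO1 FRET substrate | Compound: 10 µM single point, 0.5% DMSO | Measured by: FRET fluorescence in CFP and YFP emission channels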
UCH37 DUB inh = blocks the human deubiquitinase UCH37; Q9Y5K5; purified proteasome/UCH37, Ub-AMC cleavage fluorescence; inhibition, % (concentration not given with the values); hit rate 0.33% among 330,000; AID 588478;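 active = mean inhibition over replicate wells above about 20%, limit read from the data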;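 also: 0% = compound-free wells with enzyme and 100% = wells lacking proteasome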
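Signal – fluorescence, ex 355 nm, em 460 nm · System – Proteasome-bound UCH37 · Input – 0.15 nM proteasome as dispensed · Timing – 30 min preincubation with enzyme, 25 min cleavage at room temperature · Read-out basis – percent inhibition of cleavage signal versus uninhibited and no-proteasome wells · Medium – Tris-HCl pH 7.4 with ATP-MgCl2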
SENP8 block-2 = SENP8 protease inhibition; AID 2540; inhibition, % at 10 µM; hit rate 1.2% among 330,000; purified SENP8, Z-RLRGG-aminoluciferin cleavage, luminescence; Q96LD8; in the data active = inhibition above about 50%
SENP6 block = inhibitors of human SENP6 protease; Q9GZR1; Recombinant SENP6 catalytic domain, aminoluciferin luminescence; inhibition, % at 10 µM; hit rate 1.8% among 330,000;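 active = inhibition above about 50% at the single tested dose, limit read from the data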;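 also: plate controls were DMSO wells with enzyme for no effect and DMSO wells lacking enzyme for full effect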
SENP7 block = blocks the human protease SENP7 | recombinant SENP7, Z-RLRGG-aminoluciferin luminescence, 40 min | inhibition, % at 5 µM | Q9BQF6 | hit rate 1.5% among 330,000 | AID 434973;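 active = inhibition above about 50% at the single test dose, limit read from the data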;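 also: plate controls were DMSO with enzyme for no effect and no enzyme buffer wells for full effect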
SENP8 conf = confirmation of human SENP8 protease inhibitors; shares compounds with SENP7 block; Recombinant SENP8, Z-RLRGG-aminoluciferin luminescence, 60 min; inhibition, % at 12.5 µM; hit rate 40% among 6,200;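 active = mean inhibition across replicates above about 50%, limit read from the data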
SENP6 confirm = confirmation of human SENP6 protease inhibitors; shares compounds with SENP7 block; recombinant SENP6, Z-RLRGG-aminoluciferin luminescence; inhibition, % at 12.5 µM; hit rate 58% among 6,200; AID 488915
SENP7 confirm = confirmation of human SENP7 protease inhibitors; shares compounds with SENP7 block; recombinant SENP7, Z-RLRGG-aminoluciferin luminescence, 40 min; inhibition, % at 12.5 µM; hit rate 69% among 6,200
Casp3 select = selectivity test for SENP inhibitors: human caspase-3 inhibition. shares compounds with SENP7 block. purified caspase-3, Z-DEVD-aminoluciferin luminescence, 60 min. inhibition, % at 12.5 µM. hit rate 60% among 6,200;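 active = mean inhibition above about 50%, limit read from the data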;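 also: plate controls were enzyme with DMSO for no effect and wells without caspase-3 for full effect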
Target sequence (P42574 28-227 limits assumed): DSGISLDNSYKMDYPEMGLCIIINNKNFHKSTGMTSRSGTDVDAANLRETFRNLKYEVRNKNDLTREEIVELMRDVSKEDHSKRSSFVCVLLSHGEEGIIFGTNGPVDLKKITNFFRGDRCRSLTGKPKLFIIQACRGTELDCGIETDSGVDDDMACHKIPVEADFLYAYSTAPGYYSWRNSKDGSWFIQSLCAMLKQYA
Luc interf = interferes with luciferase luminescence in SENP counter-screen; shares compounds with SENP7 block; Pre-incubated SENP8/Z-RLRGG-aminoluciferin, luciferase luminescence interference; inhibition, % at 12.5 µM; hit rate 39% among 6,200; AID 488919;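 active = mean inhibition above about 50% when retested at one dose, limit read from the data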;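 also: plate controls were DMSO wells with completed reaction for no effect and substrate without enzyme for full effect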
* = called active by the depositor; i = inactive; x = not tested or not shown. In the library only some 2.6% were active in any assay of this set; here they are far more common.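 The calls were made as follows, unless noted: active = mean inhibition above about 50% in the one-dose retest (limit read from the data); inactive = the rest.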

SMILES | SENP8 block-1 | SENP1 FRET inh | UCH37 DUB inh | SENP8 block-2 | SENP6 block | SENP7 block | SENP8 conf | SENP6 confirm | SENP7 confirm | Casp3 select | Luc interf
CC(=NNC(=O)c1ccccn1)c1ccco1 | x | x | 8 | x | x | x | x | x | x | x | x
COc1ccc(C=NNC(=O)COc2ccc3ccccc3c2)c(C(=O)O)c1OC | x | x | 3 | x | x | x | x | x | x | x | x
O=C(NN=Cc1ccc(Cl)c(Cl)c1)c1ccc2nc[nH]c2c1 | x | x | -10 | x | x | x | x | x | x | x | x
CC(C)OC(=NS(=O)(=O)c1ccc(Cl)cc1)c1ccccc1 | x | x | 1 | x | x | x | x | x | x | x | x
CC1=CC(C)C(C=Nn2cnnc2)C(C)C1 (stereo not drawn) | x | x | 4 | x | x | x | x | x | x | x | x
COc1cc(C(=O)ON=C2CCCc3c2ccc(OC)c3[N+](=O)[O-])cc(OC)c1OC | x | x | 1 | x | x | x | x | x | x | x | x
Cc1cc(O)cc2c1C(=O)/C(=C/c1ccco1)O2 | -71 | -21 | -17 | 63* | 67* | 2 | 85* | 87* | 98* | 90* | 89*
COC(=O)c1cccc(NC(=O)c2onc3c2CCCC3)c1 | 19 | 1 | 1 | 76* | 92* | 79* | -4 | 47 | 79* | 61* | 65*
COc1ccc2nc(N3CCCCC3)c(/C=C3\SC(=S)NC3=O)cc2c1 | 28 | 92 | 7 | 12 | 6 | 1 | x | x | x | x | x
COc1cc(/C=C2\C(=O)N(c3ccc(S(N)(=O)=O)cc3)N=C2C)ccc1OC(=O)c1ccco1 | 57* | 7 | 5 | 26 | 76* | 70* | 12 | 35 | -2 | 5 | -1
O=C(/C=C/c1ccc2c(c1)OCO2)Nc1nc(-c2ccccc2)cs1 | -416 | 0 | -40 | -2 | 5 | 8 | x | x | x | x | x
NC(N)=NN=Cc1ccc(Cl)cc1Cl | x | x | 2 | x | x | x | x | x | x | x | x
C(=NNc1nn2cnnc2c2ccccc12)c1ccco1 | x | x | 12 | x | x | x | x | x | x | x | x
COc1ccc(-n2c(O)c(/C=N/NS(=O)(=O)c3cccc([N+](=O)[O-])c3)c3ccccc3c2=O)cc1OC | -400 | -15 | -4 | 10 | 53* | 25 | 10 | 19 | -5 | 0 | 0
Clc1cccc(-c2cc3nc4c(c(NCc5ccco5)n3n2)CCCC4)c1 | -266 | -4 | -57 | 53* | 81* | 26 | -4 | 8 | 3 | 7 | 4
Cc1ccc(-c2n[nH]c(=S)n2N=Cc2cccn2C)cc1 | x | x | 5 | x | x | x | x | x | x | x | x
CC1(C)NC(C)(C)c2nonc2C1=NO | x | x | 1 | x | x | x | x | x | x | x | x
CCC(=NNc1ccccc1C)c1cnnc(SC)n1 | x | x | 4 | x | x | x | x | x | x | x | x
COc1ccc(/C(N)=N/OC(=O)c2ccc(Br)o2)cc1 | 14 | 1 | 1 | 2 | 43 | 16 | x | x | x | x | x
Cc1nnc2sc(-c3cccc(F)c3)nn2c1=O | 16 | -2 | 6 | 70* | 47 | 1 | 50* | 63* | 21 | 58* | -8
CC(Sc1nnc(-c2cccnc2)n1N)C(=O)N1CCOCC1 (stereo not drawn) | 16 | 2 | 2 | 10 | 2 | 2 | x | x | x | x | x
Cc1nn(C)c(=O)n1-c1ccc(OCc2ccccc2)cc1 | 20 | 3 | -7 | 41 | 74* | 76* | 55* | 56* | 86* | 90* | 69*
O=C(Nc1ccc(N2CCOCC2)cc1)c1cc2ccccc2o1 | 17 | 1 | -4 | 38 | 70* | 48 | 12 | 45 | 82* | 69* | 17
Cc1cc(C)c(S(=O)(=O)N=C2C=CC(=O)C(Cl)=C2)c(C)c1 | x | x | 0 | x | x | x | x | x | x | x | x
CCCNC(=O)c1noc2c1CCc1cc(OC)ccc1-2 | 0 | 1 | 2 | -6 | 12 | 14 | x | x | x | x | x
SMILES | SENP8 block-1 | SENP1 FRET inh | UCH37 DUB inh | SENP8 block-2 | SENP6 block | SENP7 block | SENP8 conf | SENP6 confirm | SENP7 confirm | Casp3 select | Luc interf
O=C(OCC(=O)N1CCc2ccccc21)c1ccccc1[N+](=O)[O-] | 4 | 1 | -2 | 86* | 87* | 91* | 94* | 94* | 102* | 95* | 74*
COC(=O)NN=Cc1c(C)nn(-c2ccccc2)c1Cl | x | x | -2 | x | x | x | x | x | x | x | x
O=C(/C=C/c1ccccc1)Nc1cccnc1Cl | 19 | 0 | 2 | 66* | 74* | -1 | 69* | 60* | 90* | 84* | 73*
COc1cc(C=NN2CCOCC2)ccc1OCc1ccc(Cl)cc1 | x | x | 1 | x | x | x | x | x | x | x | x
CC(=O)c1sc(NC(=O)c2cnc(Cl)c(Cl)c2)nc1C | -28 | 5 | 12 | 77* | 84* | 66* | 12 | 54* | 28 | 91* | 82*
O=C(Cc1ccccc1)c1ccc2c(c1)OCCO2 | 3 | 0 | 0 | 71* | 73* | 69* | 70* | 65* | 91* | 78* | 76*
c1cc2nnnn2nc1N1CCCCC1 | 5 | 2 | 5 | 5 | 1 | 58* | 8 | 6 | -3 | -6 | -8
Cn1c2ccccc2c(=O)c2ccc(-c3ccc4c(c3)OCO4)cc21 | -460 | -30 | -18 | 58* | 72* | 73* | 37 | 53* | 79* | 55* | 25
Cc1cccc(NC(=O)c2ccc(OC3CSC3)cc2)c1 | 14 | 0 | 0 | 91* | 94* | 97* | 66* | 89* | 99* | 93* | 61*
O=C(CC1SC(=O)N(c2ccccc2)C1=O)Nc1cccc2ccccc12 (stereo not drawn) | 18 | 6 | 7 | -1 | -3 | 11 | x | x | x | x | x
CC1=CCC(COC(=O)Nc2ccccc2)CC1 (stereo not drawn) | 6 | 2 | 3 | 80* | 82* | 89* | 86* | 90* | 99* | 75* | 81*
O=C(Nc1ccc(N2CCCC2=O)cc1)c1cccc(F)c1 | -4 | 2 | 2 | 72* | 81* | 89* | -12 | 16 | 62* | 70* | 49
CCc1ccc(/C=N/NC(=O)c2ccccn2)cc1 | -3 | 0 | x | 79* | 83* | 83* | 87* | 87* | 98* | 94* | 86*
O=C(NN1C(=O)/C(=C/c2cc([N+](=O)[O-])ccc2O)SC1=S)c1ccccc1O | x | x | x | 6 | 8 | 8 | x | x | x | x | x
COc1cccc(/C=N/Nc2ccc([N+](=O)[O-])cc2)c1O | -69 | -23 | x | 61* | 70* | 78* | 20 | 67* | 98* | 50* | 5
COc1ccccc1/C=C1/C(=O)N(c2ccccc2)N=C1C | 31 | 0 | x | -3 | 14 | 60* | -5 | 2 | -10 | 1 | 2
CCCCOC(=O)c1ccc(-c2ccc(C=NNC(=S)NCC)o2)cc1 | x | x | -38 | x | x | x | x | x | x | x | x
